What was measured:
Format in all cases: functional
Settings in all cases: read-out: GI
Candida albicans [1] = test: Antifungal activity against Candida albicans CAI4 expressing delta-cph1/delta-efg1 (EFG1) gene assessed as growth inhibition at 1 ug/ml by CLSI M27-A3 method
In short: (§1)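 CLSI M27-A3 broth microdilution in RPMI, read after 48 h. Strains pre-grown 18 h in YEPD at 30°C. Final inoculum 0.5×10^2–2.5×10^3 cells/ml. Two-fold dilutions in RPMI came from a 1600 µg/ml stock in water with 9% DMSO; final DMSO was 0.09%. OD405 read, % inhibition = 100 − (CTW−SCW)/(GCW−SCW). Triplicate on three occasions, mean±SD.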

Candida albicans [2] = test: Antifungal activity against Candida albicans CAI4 expressing delta-cph1 (CPH1) gene assessed as growth inhibition at 1 ug/ml by CLSI M27-A3 method; in short: as §1
Candida albicans [3] = test: Antifungal activity against Candida albicans 90028 assessed as growth inhibition at 1 ug/ml by CLSI M27-A3 method; in short: as §1
Candida albicans [4] = test: Antifungal activity against Candida albicans CAI4 expressing delta-efg1 (EFG1) gene assessed as growth inhibition at 1 ug/ml by CLSI M27-A3 method; in short: as §1
Candida albicans [5] = test: Antifungal activity against Candida albicans CAI4 expressing delta-cph1 gene assessed as growth inhibition at 1 ug/ml by CLSI M27-A3 method; in short: as §1
Candida albicans [6] = test: Antifungal activity against Candida albicans CAI4 expressing delta-efg1 gene assessed as growth inhibition at 1 ug/ml by CLSI M27-A3 method
In short: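 CLSI M27-A3 broth microdilution in RPMI. Final inoculum 0.5×10^2 to 2.5×10^3 cells/ml. Seven two-fold concentrations from 0.25 to 16 µg/ml, with DMSO held at 0.09% (v/v) in all wells. Compound-free growth controls and sterility controls are run for each strain. […] Triplicate on three occasions.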

Candida albicans [7] = test: Antifungal activity against Candida albicans CAI4 expressing delta-cph1/delta-efg1 gene assessed as growth inhibition at 1 ug/ml by CLSI M27-A3 method; in short: as §1

Measured: inhibition of growth at 1 µg/mL

C[C@@H]1[C@H](O)[C@@H](C)/C=C/C=C/C=C/C=C/C=C/C=C/C=C/[C@H](O[C@@H]2O[C@H](C)[C@@H](O)[C@H](N)[C@@H]2O)C[C@@H]2O[C@](O)(C[C@@H](O)C[C@@H](O)[C@H](O)CC[C@@H](O)C[C@@H](O)CC(=O)O[C@H]1C)C[C@H](O)[C@H]2C(=O)O [AMPHOTERICIN B]
100%: all assays above

Reference: ChEMBL document CHEMBL3351861, “New synthetic sulfone derivatives inhibit growth, adhesion and the leucine arylamidase APE2 gene expression of Candida albicans in vitro” (2015)
